In ChEMBL document CHEMBL4311941, “Development of Multifunctional Histone Deacetylase 6 Degraders with Potent Antimyeloma Activity” (J Med Chem, 2019):
pIC50: −log10 of the molar value. Calls of active or inactive are those of the source. No cut-off for these calls is given here.

Tests used:
[1] = target: Protein cereblon/Zinc finger protein Aiolos (Homo sapiens) (UniProt Q96SW2+Q9UKT9); assay: Protac activity at CRBN/IKZF3 in human MM1S cells assessed as IKZF3 degradation at 100 nM measured after 6 hrs in presence of HDAC6 inhibitor Next-A by Western blot analysis; assay type: cell-based
Summary of the method: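 MM1S cells seeded at 1 × 10^6 per well overnight. Pretreated 1 h with pomalidomide, Next-A, MLN 4924 or DMSO, then given 100 nM degrader or DMSO for 6 h. Lysed in RIPA with protease inhibitors, 10−40 μg protein run on SDS-PAGE and transferred to PVDF. Blots probed for IKZF1/IKZF3, detected by ECL and quantified by densitometry.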

[2] = target: T1, Protein cereblon/Protein deacetylase HDAC6 (Homo sapiens, UniProt Q9UBN7+Q96SW2); assay: Protac activity at CRBN/HDAC6 in human MM1S cells assessed as HDAC6 degradation at 100 nM incubated for 6 hrs followed by compound washout and measured up to 48 hrs by Western blot analysis; assay type: cell-based
Summary of the method: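 MM1S cells treated 6 h with 100 nM, washed with PBS to remove compound, then HDAC6 followed by immunoblot for up to 48 h. Lysis in RIPA; SDS-PAGE and PVDF transfer; primary antibody 4 °C overnight, HRP secondary, ECL.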

MM1.S = assay: Effect on HDAC1 mRNA expression in human MM1S cells at 100 nM measured after 6 hrs by SYBR green dye-based qRT-PCR analysis; assay type: functional, cell-based
Summary of the method: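 After treatment, MM1S cells washed twice with cold PBS. Total RNA extracted and normalized, then reverse-transcribed. 10 ng cDNA amplified with SYBR Green: 50 °C 2 min, 95 °C 2 min, then 40 cycles of 95 °C 1 s / 60 °C 30 s, followed by a melt curve. Expression calculated by the 2−ΔΔCt method.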

Histone deacetylase 4 = Histone deacetylase 4 (Homo sapiens, UniProt P56524); assay: Inhibition of human N-terminal tagged human HDAC4 expressed in HEK293T/17 using Boc-[TFA-Lys]-AMC as substrate preincubated for 10 mins followed by substrate addition and measured after 60 mins by fluorescence assay
[3] = target: T1, Protein cereblon/Protein deacetylase HDAC6; assay: Protac activity at CRBN/HDAC6 in human MCF7 cells assessed as HDAC6 degradation up to 10 uM incubated for 6 hrs by Western blot analysis; assay type: cell-based
[4] = target: Histone deacetylase (Homo sapiens) (UniProt Q13547+O15379+Q9UBN7+Q92769+Q9UQL6+Q8WUI4+Q9BY41+Q96DB2+P56524+Q9UKV0+Q969S8); conditions: at 100 nM
Histone deacetylase 9 = Histone deacetylase 9 (Homo sapiens, UniProt Q9UKV0); assay: Inhibition of human N-terminal tagged human HDAC9 expressed in HEK293T/17 using Boc-[TFA-Lys]-AMC as substrate preincubated for 10 mins followed by substrate addition and measured after 60 mins by fluorescence assay
[5] = target: T1, Protein cereblon/Protein deacetylase HDAC6; assay: Protac activity at CRBN/HDAC6 in human MM1S cells assessed as HDAC6 degradation measured after 6 hrs by ELISA relative to control; assay type: cell-based
Summary of the method: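 In-cell ELISA: MM1S cells (5 × 10^4 per well) seeded overnight, treated 6 h (dosed as 5× medium; 0.1 nM–1 μM or 10/100 nM). Fixed in 8% formaldehyde/TBS, permeabilized with 0.1% Triton X, peroxidase quenched with 1% H2O2, blocked in 5% BSA. Anti-HDAC6 rabbit mAb (1:1000, 2 h) then HRP secondary; TMB read as OD450 − OD570. Background wells lacked primary antibody. Signal normalized to Janus Green and to DMSO wells, n = 3. DC50/Dmax from three-parameter fit.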

T1 sequence (Q96SW2 whole entry, looked up): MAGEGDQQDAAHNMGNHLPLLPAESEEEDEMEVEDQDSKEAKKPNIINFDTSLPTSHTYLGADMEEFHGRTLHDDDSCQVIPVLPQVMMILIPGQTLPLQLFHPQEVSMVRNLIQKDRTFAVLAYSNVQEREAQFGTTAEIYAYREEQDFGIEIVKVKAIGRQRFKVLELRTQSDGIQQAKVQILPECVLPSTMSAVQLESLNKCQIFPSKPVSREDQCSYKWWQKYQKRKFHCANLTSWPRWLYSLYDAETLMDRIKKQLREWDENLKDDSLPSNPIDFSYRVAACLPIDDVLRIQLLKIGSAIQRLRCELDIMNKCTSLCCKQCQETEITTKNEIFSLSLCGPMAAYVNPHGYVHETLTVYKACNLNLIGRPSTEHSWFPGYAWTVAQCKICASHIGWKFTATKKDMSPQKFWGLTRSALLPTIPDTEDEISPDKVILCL
T1 sequence (Q9UBN7 whole entry, looked up): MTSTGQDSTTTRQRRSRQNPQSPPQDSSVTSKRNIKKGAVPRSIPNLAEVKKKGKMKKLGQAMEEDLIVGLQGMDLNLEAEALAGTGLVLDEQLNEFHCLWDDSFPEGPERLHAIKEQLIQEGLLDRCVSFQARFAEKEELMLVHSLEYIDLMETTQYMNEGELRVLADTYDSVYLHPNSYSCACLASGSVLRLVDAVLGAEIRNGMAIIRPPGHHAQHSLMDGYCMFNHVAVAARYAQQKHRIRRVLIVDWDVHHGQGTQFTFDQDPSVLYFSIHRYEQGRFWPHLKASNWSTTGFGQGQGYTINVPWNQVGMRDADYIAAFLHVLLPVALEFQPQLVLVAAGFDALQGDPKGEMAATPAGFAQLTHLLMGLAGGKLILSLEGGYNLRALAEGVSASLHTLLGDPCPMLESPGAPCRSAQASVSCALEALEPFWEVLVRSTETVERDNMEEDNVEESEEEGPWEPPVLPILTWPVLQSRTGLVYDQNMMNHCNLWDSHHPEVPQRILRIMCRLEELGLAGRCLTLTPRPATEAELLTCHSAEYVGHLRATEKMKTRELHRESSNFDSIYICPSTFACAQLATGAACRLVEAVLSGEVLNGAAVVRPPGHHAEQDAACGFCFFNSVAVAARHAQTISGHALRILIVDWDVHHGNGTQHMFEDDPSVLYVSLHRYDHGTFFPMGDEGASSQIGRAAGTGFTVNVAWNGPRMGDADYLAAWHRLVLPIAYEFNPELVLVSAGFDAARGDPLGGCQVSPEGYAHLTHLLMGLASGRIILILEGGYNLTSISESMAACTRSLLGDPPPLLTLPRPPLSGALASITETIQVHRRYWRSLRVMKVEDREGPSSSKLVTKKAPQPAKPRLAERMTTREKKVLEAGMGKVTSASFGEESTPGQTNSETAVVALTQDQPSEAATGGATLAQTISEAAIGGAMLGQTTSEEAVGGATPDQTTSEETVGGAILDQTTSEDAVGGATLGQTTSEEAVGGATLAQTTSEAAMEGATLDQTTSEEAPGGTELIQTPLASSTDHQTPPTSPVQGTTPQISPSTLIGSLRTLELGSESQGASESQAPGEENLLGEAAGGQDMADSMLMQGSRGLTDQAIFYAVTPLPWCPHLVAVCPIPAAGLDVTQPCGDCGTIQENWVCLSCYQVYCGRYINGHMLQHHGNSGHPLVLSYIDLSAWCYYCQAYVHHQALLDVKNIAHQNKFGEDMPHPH
Sequence of Histone deacetylase 4 (P56524 whole entry): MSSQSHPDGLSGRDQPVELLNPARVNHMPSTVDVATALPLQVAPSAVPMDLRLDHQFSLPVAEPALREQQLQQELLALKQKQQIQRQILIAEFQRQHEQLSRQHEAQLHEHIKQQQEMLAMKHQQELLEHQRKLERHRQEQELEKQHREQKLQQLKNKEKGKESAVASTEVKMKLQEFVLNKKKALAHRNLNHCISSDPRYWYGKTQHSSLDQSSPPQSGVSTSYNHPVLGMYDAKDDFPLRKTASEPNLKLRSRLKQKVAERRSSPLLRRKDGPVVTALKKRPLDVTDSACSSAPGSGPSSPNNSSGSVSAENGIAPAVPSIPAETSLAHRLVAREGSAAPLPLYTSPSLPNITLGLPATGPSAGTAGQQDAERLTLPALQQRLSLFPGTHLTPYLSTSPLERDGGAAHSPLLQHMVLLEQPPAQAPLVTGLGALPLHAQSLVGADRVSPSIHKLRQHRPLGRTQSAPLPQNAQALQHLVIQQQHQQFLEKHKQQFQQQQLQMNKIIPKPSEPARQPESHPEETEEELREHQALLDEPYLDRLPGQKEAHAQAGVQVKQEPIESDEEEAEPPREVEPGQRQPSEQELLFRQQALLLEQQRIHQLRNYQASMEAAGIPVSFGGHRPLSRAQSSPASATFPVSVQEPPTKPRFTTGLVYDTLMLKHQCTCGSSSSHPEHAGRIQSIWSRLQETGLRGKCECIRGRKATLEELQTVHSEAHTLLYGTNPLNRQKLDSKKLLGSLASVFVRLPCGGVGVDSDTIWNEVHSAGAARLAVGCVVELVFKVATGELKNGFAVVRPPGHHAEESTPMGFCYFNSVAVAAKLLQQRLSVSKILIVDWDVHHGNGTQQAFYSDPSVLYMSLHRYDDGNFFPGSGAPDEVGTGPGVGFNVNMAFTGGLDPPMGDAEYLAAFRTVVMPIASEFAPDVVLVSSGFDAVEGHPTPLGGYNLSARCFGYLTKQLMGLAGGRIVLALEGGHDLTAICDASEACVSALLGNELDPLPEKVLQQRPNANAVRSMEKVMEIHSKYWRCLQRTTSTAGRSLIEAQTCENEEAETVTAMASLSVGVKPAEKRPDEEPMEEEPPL
Sequence of Histone deacetylase 9 (Q9UKV0 whole entry): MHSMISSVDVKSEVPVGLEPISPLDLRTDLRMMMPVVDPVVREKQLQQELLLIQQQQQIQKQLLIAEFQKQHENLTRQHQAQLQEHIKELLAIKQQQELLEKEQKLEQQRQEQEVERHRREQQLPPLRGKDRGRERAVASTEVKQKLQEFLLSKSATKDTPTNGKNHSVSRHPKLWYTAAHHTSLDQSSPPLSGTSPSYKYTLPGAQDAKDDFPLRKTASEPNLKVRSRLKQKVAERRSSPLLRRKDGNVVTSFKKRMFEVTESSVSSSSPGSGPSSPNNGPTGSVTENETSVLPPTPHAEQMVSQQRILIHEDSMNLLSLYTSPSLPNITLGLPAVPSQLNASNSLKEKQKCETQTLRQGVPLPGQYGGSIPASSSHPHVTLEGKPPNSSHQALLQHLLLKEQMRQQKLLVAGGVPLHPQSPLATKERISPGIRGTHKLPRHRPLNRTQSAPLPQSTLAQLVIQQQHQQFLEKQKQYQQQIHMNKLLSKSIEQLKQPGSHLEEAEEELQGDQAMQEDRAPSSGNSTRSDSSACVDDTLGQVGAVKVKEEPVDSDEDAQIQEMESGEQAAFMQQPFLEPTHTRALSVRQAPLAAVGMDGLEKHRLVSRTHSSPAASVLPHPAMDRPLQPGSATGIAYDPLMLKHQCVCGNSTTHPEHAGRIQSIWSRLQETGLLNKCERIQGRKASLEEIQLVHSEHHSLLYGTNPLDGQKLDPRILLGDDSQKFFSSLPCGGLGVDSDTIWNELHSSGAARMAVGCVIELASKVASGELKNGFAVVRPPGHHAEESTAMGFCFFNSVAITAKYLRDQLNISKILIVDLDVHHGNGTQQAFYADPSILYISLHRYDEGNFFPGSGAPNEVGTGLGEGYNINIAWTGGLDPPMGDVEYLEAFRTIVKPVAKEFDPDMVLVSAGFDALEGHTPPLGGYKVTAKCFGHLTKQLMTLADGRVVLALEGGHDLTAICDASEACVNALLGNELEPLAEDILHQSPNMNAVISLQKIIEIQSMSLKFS
Sequence of Protein cereblon/Zinc finger protein Aiolos (Homo sapiens) (Q96SW2 whole entry, looked up): as the sequence (Q96SW2 whole entry, looked up) above
Sequence of Protein cereblon/Zinc finger protein Aiolos (Homo sapiens) (Q9UKT9 whole entry, looked up): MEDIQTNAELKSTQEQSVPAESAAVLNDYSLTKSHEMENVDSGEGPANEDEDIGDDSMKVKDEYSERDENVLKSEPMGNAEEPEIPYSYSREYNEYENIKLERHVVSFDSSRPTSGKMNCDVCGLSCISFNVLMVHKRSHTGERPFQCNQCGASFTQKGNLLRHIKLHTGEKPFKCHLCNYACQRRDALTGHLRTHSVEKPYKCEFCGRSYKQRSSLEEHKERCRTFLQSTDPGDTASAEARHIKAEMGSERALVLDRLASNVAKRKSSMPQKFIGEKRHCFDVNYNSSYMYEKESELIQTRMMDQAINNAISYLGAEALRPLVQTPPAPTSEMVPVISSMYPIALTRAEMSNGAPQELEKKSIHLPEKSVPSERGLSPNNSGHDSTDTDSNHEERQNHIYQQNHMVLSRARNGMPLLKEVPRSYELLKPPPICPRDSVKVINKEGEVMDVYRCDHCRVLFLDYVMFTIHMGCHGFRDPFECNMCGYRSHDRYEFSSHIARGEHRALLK

What does the source list for `CCCCN(Cc1ccc(C(=O)NO)cc1)C(=O)Nc1ccc(OCCCCCn2cc(CNc3cccc4c3C(=O)N(C3CCC(=O)NC3=O)C4=O)nn2)cc1` (stereo not drawn)?
Activity [1]: Active; Activity [2]: Active; Activity (MM1.S): Active; pIC50 (Histone deacetylase 4): 4.52 to 6.52; Activity [3]: Active; inhibition [4]: inactive; pIC50 (Histone deacetylase 9): 4.52 to 6.52; %max [5]: 86.3%
